Holding throughout (type): functional, organism-based
Assay [1] relates to Tick-borne encephalitis virus. Briefly: Antiviral activity against Tick-borne encephalitis virus infected in PEK cells assessed as reduction in viral plaque formation incubated for 1 hr by Reed-Muench method.
Assay [2] has as its system Human alphaherpesvirus 3. Briefly: Antiviral activity against thymidine kinase deficient Varicella zoster virus infected in HEL cells assessed as reduction in viral plaque formation incubated for 2 hrs. The following applies: Human alphaherpesvirus 3, HEL. A digest of the protocol:
(§1)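 Confluent HEL cultures received 100 CCID50 or 20 PFU of virus, with 2 h adsorption before inoculum removal. Cells were then incubated with compound from 100 μM downward. Cytopathicity or plaques were scored once untreated infected controls reached completion.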

The test system of assay [3] is Human alphaherpesvirus 3. Briefly: Antiviral activity against wild type Varicella zoster virus infected in HEL cells assessed as reduction in viral plaque formation incubated for 2 hrs. The following applies: Human alphaherpesvirus 3, HEL. Put shortly: as §1

Experimental findings from ChEMBL document CHEMBL4842312, “Phenoxazine nucleoside derivatives with a multiple activity against RNA and DNA viruses” (Eur J Med Chem, 2021) are described below.

On to `COc1ccc(C(OC[C@H]2O[C@@H](n3cc4c(nc3=O)Nc3ccccc3O4)C[C@@H]2O)(c2ccccc2)c2ccc(OC)cc2)cc1`, for which the EC50 in assay [1] came out at 400 nM.
Regarding `O=c1nc2c(cn1[C@H]1C[C@H](O)[C@@H](CO)O1)Oc1ccccc1N2`, the EC50 came to 10 µM in the assay with Human alphaherpesvirus 3 [2] and 60 nM with Human alphaherpesvirus 3 [3].

What is called EC50 is the concentration at which the effect is half-maximal.
